Activity calls are given as the source filed them. The rule behind the calls is not given here.
How the values were obtained:
[1] = biological target: T1, Short transient receptor potential channel 1 & 3/Stromal interaction molecule 1/Calcium release-activated calcium channel protein 1 (Homo sapiens) (UniProt Q96D31+Q13507+Q13586+P48995); assay: (§1) Modulation of TRPC1/TRPC3/STIM1/Orai1 in HEK cells assessed as induction of store-operated calcium entry by measuring residual activity at 10 uM preincubated for 30 mins followed by tBhQ-mediated Ca2+ depletion and Ca2+ re-addition to extracellular solution measured for 600 secs by Fluo-4 AM-based fluorometric assay relative to control; type: cell-based
T1 sequence (P48995 whole entry partner): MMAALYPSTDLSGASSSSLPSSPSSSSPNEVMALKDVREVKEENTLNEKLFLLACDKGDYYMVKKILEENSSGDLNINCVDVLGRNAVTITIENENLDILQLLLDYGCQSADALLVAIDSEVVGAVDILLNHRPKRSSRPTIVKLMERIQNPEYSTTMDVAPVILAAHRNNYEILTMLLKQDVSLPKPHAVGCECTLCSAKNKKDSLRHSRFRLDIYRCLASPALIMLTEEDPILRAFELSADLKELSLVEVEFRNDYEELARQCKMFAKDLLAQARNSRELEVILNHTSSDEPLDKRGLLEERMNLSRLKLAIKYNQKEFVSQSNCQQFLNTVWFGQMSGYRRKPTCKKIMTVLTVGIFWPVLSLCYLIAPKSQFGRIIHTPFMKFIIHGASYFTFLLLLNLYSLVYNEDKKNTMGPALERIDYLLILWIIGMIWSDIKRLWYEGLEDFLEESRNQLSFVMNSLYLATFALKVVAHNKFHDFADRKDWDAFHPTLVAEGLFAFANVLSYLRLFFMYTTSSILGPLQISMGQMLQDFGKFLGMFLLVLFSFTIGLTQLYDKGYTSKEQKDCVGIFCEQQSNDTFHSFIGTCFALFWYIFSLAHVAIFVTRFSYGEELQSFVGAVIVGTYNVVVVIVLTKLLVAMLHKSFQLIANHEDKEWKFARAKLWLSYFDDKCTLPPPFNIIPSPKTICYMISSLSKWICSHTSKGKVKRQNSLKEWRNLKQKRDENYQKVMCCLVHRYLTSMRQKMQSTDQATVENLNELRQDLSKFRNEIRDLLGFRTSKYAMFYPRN
T1 sequence (Q13507 whole entry partner): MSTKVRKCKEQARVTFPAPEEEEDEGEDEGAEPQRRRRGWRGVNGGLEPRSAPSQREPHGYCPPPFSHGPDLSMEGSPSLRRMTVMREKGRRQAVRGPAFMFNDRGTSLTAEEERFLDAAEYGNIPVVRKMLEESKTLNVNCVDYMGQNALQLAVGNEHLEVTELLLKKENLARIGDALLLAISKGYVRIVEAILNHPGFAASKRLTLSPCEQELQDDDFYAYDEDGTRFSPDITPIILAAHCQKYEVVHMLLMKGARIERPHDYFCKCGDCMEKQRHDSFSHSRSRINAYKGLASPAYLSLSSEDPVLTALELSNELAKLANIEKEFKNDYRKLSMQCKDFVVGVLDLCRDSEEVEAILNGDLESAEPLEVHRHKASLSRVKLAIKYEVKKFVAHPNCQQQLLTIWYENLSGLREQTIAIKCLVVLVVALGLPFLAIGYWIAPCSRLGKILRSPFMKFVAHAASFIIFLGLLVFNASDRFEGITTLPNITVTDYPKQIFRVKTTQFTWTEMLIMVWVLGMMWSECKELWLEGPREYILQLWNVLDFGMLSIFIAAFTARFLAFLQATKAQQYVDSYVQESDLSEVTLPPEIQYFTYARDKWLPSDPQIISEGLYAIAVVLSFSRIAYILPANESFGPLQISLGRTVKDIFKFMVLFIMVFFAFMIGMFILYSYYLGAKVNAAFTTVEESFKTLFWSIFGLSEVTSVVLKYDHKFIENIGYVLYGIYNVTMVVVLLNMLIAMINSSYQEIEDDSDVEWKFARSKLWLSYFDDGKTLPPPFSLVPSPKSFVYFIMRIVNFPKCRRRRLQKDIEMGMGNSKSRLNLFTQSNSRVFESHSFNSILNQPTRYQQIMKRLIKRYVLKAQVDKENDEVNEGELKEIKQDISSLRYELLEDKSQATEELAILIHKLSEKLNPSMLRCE
T1 sequence (Q13586 23-685 partner limits assumed): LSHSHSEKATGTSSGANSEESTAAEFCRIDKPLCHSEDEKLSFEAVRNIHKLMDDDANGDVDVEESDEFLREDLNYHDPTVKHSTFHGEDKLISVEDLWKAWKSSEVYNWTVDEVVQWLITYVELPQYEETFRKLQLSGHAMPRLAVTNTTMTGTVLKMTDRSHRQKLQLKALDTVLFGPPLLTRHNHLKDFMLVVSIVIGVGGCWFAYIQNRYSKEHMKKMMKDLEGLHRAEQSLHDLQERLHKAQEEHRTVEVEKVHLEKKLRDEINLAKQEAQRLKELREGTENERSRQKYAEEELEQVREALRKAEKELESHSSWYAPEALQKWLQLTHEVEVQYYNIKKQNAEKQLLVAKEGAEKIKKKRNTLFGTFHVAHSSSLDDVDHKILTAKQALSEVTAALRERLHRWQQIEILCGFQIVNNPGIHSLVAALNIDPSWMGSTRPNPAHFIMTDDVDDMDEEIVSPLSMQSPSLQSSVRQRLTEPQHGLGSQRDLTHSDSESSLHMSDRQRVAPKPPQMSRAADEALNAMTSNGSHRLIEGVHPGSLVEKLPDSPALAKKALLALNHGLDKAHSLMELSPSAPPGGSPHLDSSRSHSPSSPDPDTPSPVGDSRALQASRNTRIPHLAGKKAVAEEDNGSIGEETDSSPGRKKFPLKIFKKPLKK
T1 sequence (Q96D31 whole entry): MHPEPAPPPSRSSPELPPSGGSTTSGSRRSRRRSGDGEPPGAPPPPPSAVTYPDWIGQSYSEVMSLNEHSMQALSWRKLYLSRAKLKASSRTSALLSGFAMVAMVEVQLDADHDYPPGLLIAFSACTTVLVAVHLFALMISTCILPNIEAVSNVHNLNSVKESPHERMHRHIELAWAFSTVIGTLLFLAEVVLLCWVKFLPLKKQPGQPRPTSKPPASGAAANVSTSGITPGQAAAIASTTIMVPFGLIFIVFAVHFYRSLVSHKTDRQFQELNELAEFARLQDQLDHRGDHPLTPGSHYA

[2] = biological target: Short transient receptor potential channel 1 & 3/Stromal interaction molecule 1/Calcium release-activated calcium channel protein 1 (Homo sapiens, UniProt P48995+Q13507+Q13586+Q96D31); assay: as §1, with “activity” for “activity at 10 uM”; type: cell-based
[3] = Cytotoxicity against HEK cells assessed as cell viability at 10 uM by MTT assay relative to control; type: cell-based; settings: human, read-out: Activity
Procedure, shortened: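 Hek cells treated 24 h with compound at 10 μM; viability determined by MTT assay.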

[4] = biological target: Transient receptor potential cation channel subfamily V member 1 (Homo sapiens) (UniProt Q8NER1); assay: Antagonist activity at TRPV1 (unknown origin) expressed in HEK cells assessed as inhibition of capsaicin-induced calcium increase at 10 uM by fura-2-based assay; type: cell-based
Sequence of Transient receptor potential cation channel subfamily V member 1 (Homo sapiens) (Q8NER1 whole entry): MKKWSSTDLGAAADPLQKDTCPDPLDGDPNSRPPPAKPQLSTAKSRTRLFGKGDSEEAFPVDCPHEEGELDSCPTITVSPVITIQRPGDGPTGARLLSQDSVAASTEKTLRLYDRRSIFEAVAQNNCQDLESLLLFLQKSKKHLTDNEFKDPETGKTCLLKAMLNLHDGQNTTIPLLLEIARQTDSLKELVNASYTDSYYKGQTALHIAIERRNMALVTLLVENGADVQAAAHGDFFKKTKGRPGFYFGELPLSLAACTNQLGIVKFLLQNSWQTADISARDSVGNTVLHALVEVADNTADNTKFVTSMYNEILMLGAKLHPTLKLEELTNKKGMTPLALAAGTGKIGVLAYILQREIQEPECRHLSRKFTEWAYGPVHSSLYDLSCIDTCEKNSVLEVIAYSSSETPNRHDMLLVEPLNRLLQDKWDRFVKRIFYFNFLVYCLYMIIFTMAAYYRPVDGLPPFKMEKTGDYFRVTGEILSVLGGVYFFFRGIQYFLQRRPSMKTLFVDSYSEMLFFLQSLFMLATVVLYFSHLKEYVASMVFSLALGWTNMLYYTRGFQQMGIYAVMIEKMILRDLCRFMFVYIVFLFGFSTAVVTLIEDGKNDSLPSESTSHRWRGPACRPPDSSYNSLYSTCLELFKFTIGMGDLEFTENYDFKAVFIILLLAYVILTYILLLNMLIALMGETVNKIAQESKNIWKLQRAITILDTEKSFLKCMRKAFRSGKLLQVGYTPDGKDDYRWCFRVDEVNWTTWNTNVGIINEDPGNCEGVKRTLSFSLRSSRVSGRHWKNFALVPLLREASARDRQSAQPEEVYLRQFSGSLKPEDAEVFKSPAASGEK
Procedure, shortened: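 TRPV1-overexpressing Hek cells; calcium rise evoked by capsaicin (100 nM), test compounds at 10 μM; peak amplitude read out; mean ± SEM of 600 cells from 30 plates on four separate experimental days.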

[5] = biological target: Transient receptor potential cation channel subfamily M member 8 (Homo sapiens) (UniProt Q7Z2W7); assay: Antagonist activity at TRPM8 (unknown origin) expressed in HEK cells assessed as inhibition of menthol -mediated calcium increase at 10 uM by fura-2-based assay; type: cell-based
Sequence of Transient receptor potential cation channel subfamily M member 8 (Homo sapiens) (Q7Z2W7 whole entry, looked up): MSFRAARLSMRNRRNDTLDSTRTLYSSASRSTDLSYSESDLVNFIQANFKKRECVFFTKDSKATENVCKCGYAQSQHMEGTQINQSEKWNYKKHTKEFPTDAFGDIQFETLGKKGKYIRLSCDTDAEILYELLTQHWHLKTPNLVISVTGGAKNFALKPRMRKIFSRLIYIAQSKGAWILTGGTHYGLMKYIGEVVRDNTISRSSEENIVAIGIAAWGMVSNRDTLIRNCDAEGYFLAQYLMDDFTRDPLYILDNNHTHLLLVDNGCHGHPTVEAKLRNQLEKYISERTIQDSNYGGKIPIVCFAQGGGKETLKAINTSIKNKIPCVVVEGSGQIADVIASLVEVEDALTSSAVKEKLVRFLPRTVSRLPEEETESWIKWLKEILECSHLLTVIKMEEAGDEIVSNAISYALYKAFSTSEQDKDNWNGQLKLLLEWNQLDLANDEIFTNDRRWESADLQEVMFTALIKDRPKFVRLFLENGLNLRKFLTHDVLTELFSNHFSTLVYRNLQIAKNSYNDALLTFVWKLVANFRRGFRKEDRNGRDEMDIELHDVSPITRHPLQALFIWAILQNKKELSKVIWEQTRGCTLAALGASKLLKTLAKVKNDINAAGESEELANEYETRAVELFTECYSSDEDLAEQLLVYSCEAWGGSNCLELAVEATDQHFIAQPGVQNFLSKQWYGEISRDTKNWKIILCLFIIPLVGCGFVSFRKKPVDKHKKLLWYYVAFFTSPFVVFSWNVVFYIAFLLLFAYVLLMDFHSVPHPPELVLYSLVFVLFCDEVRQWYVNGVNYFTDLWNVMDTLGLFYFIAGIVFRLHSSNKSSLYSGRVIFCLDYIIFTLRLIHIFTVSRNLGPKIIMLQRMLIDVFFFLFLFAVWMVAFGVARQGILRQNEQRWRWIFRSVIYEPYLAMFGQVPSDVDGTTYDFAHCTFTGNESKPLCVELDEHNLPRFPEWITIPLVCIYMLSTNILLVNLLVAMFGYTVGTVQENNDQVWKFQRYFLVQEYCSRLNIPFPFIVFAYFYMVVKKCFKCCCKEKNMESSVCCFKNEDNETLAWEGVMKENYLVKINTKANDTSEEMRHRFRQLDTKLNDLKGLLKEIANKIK
Procedure, shortened: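 TRPM8-overexpressing Hek cells; calcium rise evoked by menthol (100 μM), test compounds at 10 μM; peak amplitude read out; mean ± SEM of 600 cells from 30 plates on four separate experimental days.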

[6] = biological target: T2, Stromal interaction molecule 1 & 2/Calcium release-activated calcium channel protein 1 (Mus musculus) (UniProt Q8BWG9+P70302+P83093); assay: as §1, with “STIM1/STIM2/Orai1” for “TRPC1/TRPC3/STIM1/Orai1”, “mouse BV2” for “HEK”; type: cell-based
[7] = system: Jurkat; assay: as §1, with “Induction” for “Modulation”, “store-operated calcium entry” for “TRPC1/TRPC3/STIM1/Orai1”, “human Jurkat” for “HEK”; type: cell-based
[8] = as §1, with “Induction” for “Modulation”, “store-operated calcium entry” for “TRPC1/TRPC3/STIM1/Orai1”, “human Jurkat” for “HEK”, “activity” for “activity at 10 uM”; type: cell-based
[9] = Metabolic stability in CD1 mouse plasma assessed as residual compound level at 50 uM after 30 mins by LC-UV analysis; type: ADME, cell-free; settings: read-out: Stability
Procedure, shortened: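 Compounds incubated in mouse plasma for 30 min; percentage of residual substrate determined.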

[10] = biological target: T2, Stromal interaction molecule 1 & 2/Calcium release-activated calcium channel protein 1 (Mus musculus); assay: as §1, with “STIM1/STIM2/Orai1” for “TRPC1/TRPC3/STIM1/Orai1”, “mouse BV2” for “HEK”, “100” for “10”; type: cell-based
[11] = biological target: T1, Short transient receptor potential channel 1 & 3/Stromal interaction molecule 1/Calcium release-activated calcium channel protein 1 (Homo sapiens); assay: as §1, with “100” for “10”; type: cell-based
[12] = system: Jurkat; assay: as §1, with “Induction” for “Modulation”, “store-operated calcium entry” for “TRPC1/TRPC3/STIM1/Orai1”, “human Jurkat” for “HEK”, “100” for “10”; type: cell-based
[13] = organism: Homo sapiens; assay: Modulation of Orai1/STIM1 (unknown origin) expressed in HEK cells assessed as potentiation of store-operated calcium currents by measuring reduction in time constant of channel activation in presence of 20 mM BAPTA and 150 nM Ca2+ containing internal solution by patch clamp assay relative to control; type: cell-based
[14] = biological target: T1, Short transient receptor potential channel 1 & 3/Stromal interaction molecule 1/Calcium release-activated calcium channel protein 1 (Homo sapiens); assay: as §1, with “increase in AUC of calcium entry” for “residual activity”, “3 to 100” for “10”; type: cell-based
[15] = biological target: T1, Short transient receptor potential channel 1 & 3/Stromal interaction molecule 1/Calcium release-activated calcium channel protein 1 (Homo sapiens); assay: as §1, with “increase in peak amplitude” for “residual activity”, “3 to 100” for “10”; type: cell-based
[16] = biological target: T1, Short transient receptor potential channel 1 & 3/Stromal interaction molecule 1/Calcium release-activated calcium channel protein 1 (Homo sapiens); assay: as §1, with “increase in slope” for “residual activity”, “3 to 100” for “10”; type: cell-based
[17] = biological target: T2, Stromal interaction molecule 1 & 2/Calcium release-activated calcium channel protein 1 (Mus musculus); assay: as §1, with “STIM1/STIM2/Orai1” for “TRPC1/TRPC3/STIM1/Orai1”, “mouse BV2” for “HEK”, “increase in AUC of calcium entry” for “residual activity”, “3 to 100” for “10”; type: cell-based
[18] = biological target: T2, Stromal interaction molecule 1 & 2/Calcium release-activated calcium channel protein 1 (Mus musculus); assay: as §1, with “STIM1/STIM2/Orai1” for “TRPC1/TRPC3/STIM1/Orai1”, “mouse BV2” for “HEK”, “increase in peak amplitude” for “residual activity”, “3 to 100” for “10”; type: cell-based
[19] = biological target: T2, Stromal interaction molecule 1 & 2/Calcium release-activated calcium channel protein 1 (Mus musculus); assay: as §1, with “STIM1/STIM2/Orai1” for “TRPC1/TRPC3/STIM1/Orai1”, “mouse BV2” for “HEK”, “increase in slope” for “residual activity”, “3 to 100” for “10”; type: cell-based
[20] = system: Jurkat; assay: as §1, with “Induction” for “Modulation”, “store-operated calcium entry” for “TRPC1/TRPC3/STIM1/Orai1”, “human Jurkat” for “HEK”, “increase in peak amplitude” for “residual activity”, “3 to 100” for “10”; type: cell-based
[21] = system: Jurkat; assay: as §1, with “Induction” for “Modulation”, “store-operated calcium entry” for “TRPC1/TRPC3/STIM1/Orai1”, “human Jurkat” for “HEK”, “increase in AUC of calcium entry” for “residual activity”, “3 to 100” for “10”; type: cell-based
[22] = system: Jurkat; assay: as §1, with “Induction” for “Modulation”, “store-operated calcium entry” for “TRPC1/TRPC3/STIM1/Orai1”, “human Jurkat” for “HEK”, “increase in slope” for “residual activity”, “3 to 100” for “10”; type: cell-based
[23] = biological target: T3, ORAI1/STIM1 (Homo sapiens) (UniProt Q96D31+Q13586); assay: Modulation of Orai1/STIM1 (unknown origin) expressed in HEK cells assessed as potentiation of store-operated calcium currents in presence of 20 mM BAPTA by patch clamp assay relative to control; type: cell-based
T3 sequence (Q13586 23-685 partner limits assumed): as the sequence (Q13586 23-685 partner limits assumed) above
T3 sequence (Q96D31 whole entry): as the sequence (Q96D31 whole entry) above
Procedure, shortened: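 Whole-cell ISOC recorded in Hek cells stably overexpressing Orai1 and transiently expressing STIM1; internal solution strongly buffered with 20 mM BAPTA; compound at 10 μM versus untreated control.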

[24] = biological target: T3, ORAI1/STIM1 (Homo sapiens); assay: Modulation of Orai1/STIM1 (unknown origin) expressed in HEK cells assessed as potentiation of store-operated calcium currents in presence of 20 mM BAPTA and 150 nM Ca2+ containing internal solution by patch clamp assay relative to control; type: cell-based
[25] = biological target: T2, Stromal interaction molecule 1 & 2/Calcium release-activated calcium channel protein 1 (Mus musculus); assay: as §1, with “STIM1/STIM2/Orai1” for “TRPC1/TRPC3/STIM1/Orai1”, “mouse BV2” for “HEK”, “entry” for “entry by measuring residual activity”, “800” for “600”; type: cell-based
Procedure, shortened: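 Microplate Fluo-4 assay in mouse microglial BV-2 cells. Stores emptied with tBhQ (50 μM) in presence of compound (10 μM); extracellular Ca2+ re-added after 600 s and intracellular Ca2+ read fluorimetrically; SOCE expressed versus control.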

[26] = biological target: T1, Short transient receptor potential channel 1 & 3/Stromal interaction molecule 1/Calcium release-activated calcium channel protein 1 (Homo sapiens); assay: as §1, with “entry” for “entry by measuring residual activity”, “800” for “600”; type: cell-based
[27] = system: Jurkat; assay: Induction of store-operated calcium entry in human Jurkat cells assessed as induction of store-operated calcium entry at 10 uM preincubated for 30 mins followed by tBhQ-mediated Ca2+ depletion and Ca2+ re-addition to extracellular solution measured for 800 secs by Fluo-4 AM-based fluorometric assay relative to control; type: cell-based
[28] = system: voltage-gated calcium channel (Mus musculus); assay: Antagonist activity at voltage-gated calcium channels in C57/BL6 mouse cerebellar granule cells assessed as inhibition of KCl-induced voltage dependent calcium entry at 10 uM by fura-2-based assay
[29] = system: voltage-gated calcium channel (Mus musculus); assay: as above; remark: listed apart in the source
[30] = Drug metabolism in CD1 mouse liver microsomes assessed as ester group hydrolysis at 50 uM after 60 mins in presence of NADPH/UDPGA; type: ADME, microsome; settings: 1 h
[31] = Drug metabolism in CD1 mouse liver microsomes assessed as ester group hydrolysis at 50 uM after 60 mins in absence of NADPH/UDPGA; type: ADME, microsome; settings: 1 h
[32] = Metabolic stability in CD1 mouse liver S9 fraction assessed as residual compound level at 50 uM after 1 hr; type: ADME, subcellular; settings: read-out: Stability
Procedure, shortened: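 Hydrolytic stability measured in mouse liver S9 fraction; residual substrate quantified after 1 h incubation.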

[33] = Drug metabolism in CD1 mouse liver microsomes assessed as 1-(4-(4-(3-Carboxyphenyl)-1H-1,2,3-triazol-1-yl)phenyl)-5-(trifluoromethyl)-1H-pyrazole-4-carboxylic Acid metabolite formation at 50 uM after 60 mins by mass spectroscopic analysis; type: ADME, microsome

Row | SMILES | Activity [1] [%] | viability at 10 µM [3] [%] | Activity [6] [%] | Activity [7] [%] | other results
1 | O=C(Nc1ccc(-n2nc(C(F)(F)F)cc2C(F)(F)F)cc1)c1ccncc1F | 10.3 | 70.3 |  |  | IC50 [2]: 300 nM; inhibition [4]: Active; inhibition [5]: Active
2 | CCOC(=O)c1cnn(-c2ccc(NC(=O)C(Cl)=C(Cl)Cl)cc2)c1C(F)(F)F | 8.9 | 28.6 | 40.7 | 6.1 | IC50 [8]: 300 nM; inhibition [4]: inactive; inhibition [5]: inactive; remaining at 0.5 h, 50 µM [9]: 20.4%; residual activity [10]: < 100%; residual activity [11]: < 100%; residual activity [12]: < 100%
3 | CCOC(=O)c1cnn(-c2ccc(-c3cn(-c4cccc(C(=O)O)c4)nn3)cc2)c1C(F)(F)F | 30 |  | 56.7 | 36.3 | 
4 | CCOC(=O)c1cnn(-c2ccc(-c3cn(-c4cccc(N)c4)nn3)cc2)c1C(F)(F)F | 73.2 |  | 61.3 | 85.4 | 
5 | CCOC(=O)c1cnn(-c2ccc(-c3cn(CCCC(=O)O)nn3)cc2)c1C(F)(F)F | 95.5 |  | 69.9 | 80.9 | 
6 | O=C(O)c1cccc(-c2cn(-c3ccc(-n4ncc(C(=O)OCc5ccccc5)c4C(F)(F)F)cc3)nn2)c1 | 10.5 | 82.2 |  |  | 
7 | CCOC(=O)c1cnn(-c2ccc(-c3cn(-c4ccc(C(=O)O)cc4)nn3)cc2)c1C(F)(F)F | 69.3 |  | 69.5 | 60.3 | 
8 | CCOC(=O)c1cnn(-c2ccc(-c3cn(-c4ccc(Cl)cc4)nn3)cc2)c1C(F)(F)F | 142 |  | 153 | 197 | Activity [13]: Active; inhibition [4]: inactive; inhibition [5]: inactive; Activity [14]: Active; Activity [15]: Active; Activity [16]: Active; Activity [17]: Active; Activity [18]: Active; Activity [19]: Active; Activity [20]: Active; Activity [21]: Active; Activity [22]: Active; Activity [23]: Active; Activity [24]: inactive; Activity [25]: inactive; Activity [26]: inactive; Activity [27]: inactive; inhibition [28]: inactive; inhibition [29]: inactive
9 | CCOC(=O)c1cnn(-c2ccc(NC(=O)c3cccc(C(=O)O)c3)cc2)c1C(F)(F)F | 63.5 | 65.9 |  |  | 
10 | CCOC(=O)c1cnn(-c2ccc(-n3cc(-c4cccc(N)c4)nn3)cc2)c1C(F)(F)F | 81.7 |  | 65.3 | 89.3 | 
11 | COC(=O)c1cnn(-c2ccc(-n3cc(-c4cccc(C(=O)O)c4)nn3)cc2)c1C(F)(F)F | 7.9 | 69.2 |  |  | remaining at 0.5 h, 50 µM [9]: 6.5%
12 | CCOC(=O)c1cnn(-c2ccc(-n3cc(-c4ccc(O)c(OC)c4)nn3)cc2)c1C(F)(F)F | 43.2 |  | 65 | 21.6 | 
13 | CCOC(=O)c1cnn(-c2ccc(-n3cc(-c4cccc(C(=O)NO)c4)nn3)cc2)c1C(F)(F)F | 6.4 | 67.5 |  |  | 
14 | O=C(O)c1cccc(-c2cn(-c3ccc(-n4nc(C(F)(F)F)cc4C(F)(F)F)cc3)nn2)c1 | 53 |  | 61.3 | 61.7 | 
15 | CCOC(=O)c1cnn(-c2ccc(-c3cn(-c4ccncc4F)nn3)cc2)c1C(F)(F)F | 81.4 |  | 62.3 | 67.1 | 
16 | CCOC(=O)c1cnn(-c2ccc(-n3cc(-c4ccc(C(=O)O)cc4)nn3)cc2)c1C(F)(F)F | 52.1 |  | 59.9 | 67.7 | 
17 | CC(C)OC(=O)c1cnn(-c2ccc(-n3cc(-c4cccc(C(=O)O)c4)nn3)cc2)c1C(F)(F)F | 3.5 | 87.2 |  |  | IC50 [2]: 3100 nM; inhibition [4]: inactive; inhibition [5]: inactive; remaining at 0.5 h, 50 µM [9]: 87.7%; Drug metabolism [30]: Metabolite_Detected; Drug metabolism [31]: Metabolite_Detected; remaining at 1 h, 50 µM [32]: 81.3%; Drug metabolism [33]: Metabolite_Notdetected; inhibition [28]: inactive; inhibition [29]: inactive
